Data set [1] deals with Receptor-type tyrosine-protein kinase FLT3 (Homo sapiens), P36888 [UNDEFINED MUTATION]. Briefly: Inhibition of FLT3 ITD mutant (unknown origin) using TAMRA-Src- tide as substrate at 12.5 uM after 1 hr by fluorescence polarization assay relative to control. The method in brief: (§1)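 FLT3-ITD kinase inhibition by fluorescence polarization IMAP assay; each compound tested at 12.5 and 1.25 μM; percent inhibition, average of two parallel measurements.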
For orientation: Fluorescence polarisation rises when a labelled molecule tumbles more slowly, as on binding a larger partner.

Data set [2] shares this test system. Briefly: Inhibition of FLT3 ITD mutant (unknown origin) using TAMRA-Src- tide as substrate at 1.25 uM after 1 hr by fluorescence polarization assay relative to control. An outline of the steps:
as §1

The test system of a further data set is MV4-11. The experiment in a line: Antiproliferative activity against human MV4-11 cells after 72 hrs by Celltiter-Glo luminescent cell viability assay. Format: functional, cell-based. Particulars: MV4-11, 72 h. An outline of the steps:
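MV4-11 leukaemia cells, 72 h proliferation assay, luminescence read-out; IC50 determined from concentration–response.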

Data set [3] can be described thus: Aqueous solubility in pH 7.4 phosphate buffer at 120 uM after 24 hrs by HPLC method. Format: physicochemical.
A short description of data set [4]: Lipophilicity, chromatographic hydrophobicity index of the compound at pH 7.4 by HPLC method. It is filed as physicochemical. The note with it: buffer. The method in brief: (§2)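 RP-HPLC with buffer/acetonitrile gradient elution; CHI profile at starting pH 10.5, 7.4, 5.5 and 1.2; values given as average of the compound group.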
The nature of data set [5]: Lipophilicity, chromatographic hydrophobicity index of the compound at pH 1.2 by HPLC method. The note with it: buffer. Format: physicochemical. An outline of the steps: as §2
A short description of data set [6]: Aqueous solubility in pH 5.5 phosphate buffer at 120 uM after 24 hrs by HPLC method. It is filed as physicochemical. Particulars: phosphate buffer, pH 5.5.
The conditions of data set [7]: buffer, pH 10.5.
The nature of data set [8]: Lipophilicity, chromatographic hydrophobicity index of the compound at pH 5.5 by HPLC method. Format: physicochemical. Particulars: buffer. The method in brief:
as §2

The structures appear in SMILES notation. ≈ marks a conversion by molar mass, not a printed value.

Receptor-type tyrosine-protein kinase FLT3 (Homo sapiens), P36888 [UNDEFINED MUTATION], sequence (P36888 whole entry, looked up, change not shown): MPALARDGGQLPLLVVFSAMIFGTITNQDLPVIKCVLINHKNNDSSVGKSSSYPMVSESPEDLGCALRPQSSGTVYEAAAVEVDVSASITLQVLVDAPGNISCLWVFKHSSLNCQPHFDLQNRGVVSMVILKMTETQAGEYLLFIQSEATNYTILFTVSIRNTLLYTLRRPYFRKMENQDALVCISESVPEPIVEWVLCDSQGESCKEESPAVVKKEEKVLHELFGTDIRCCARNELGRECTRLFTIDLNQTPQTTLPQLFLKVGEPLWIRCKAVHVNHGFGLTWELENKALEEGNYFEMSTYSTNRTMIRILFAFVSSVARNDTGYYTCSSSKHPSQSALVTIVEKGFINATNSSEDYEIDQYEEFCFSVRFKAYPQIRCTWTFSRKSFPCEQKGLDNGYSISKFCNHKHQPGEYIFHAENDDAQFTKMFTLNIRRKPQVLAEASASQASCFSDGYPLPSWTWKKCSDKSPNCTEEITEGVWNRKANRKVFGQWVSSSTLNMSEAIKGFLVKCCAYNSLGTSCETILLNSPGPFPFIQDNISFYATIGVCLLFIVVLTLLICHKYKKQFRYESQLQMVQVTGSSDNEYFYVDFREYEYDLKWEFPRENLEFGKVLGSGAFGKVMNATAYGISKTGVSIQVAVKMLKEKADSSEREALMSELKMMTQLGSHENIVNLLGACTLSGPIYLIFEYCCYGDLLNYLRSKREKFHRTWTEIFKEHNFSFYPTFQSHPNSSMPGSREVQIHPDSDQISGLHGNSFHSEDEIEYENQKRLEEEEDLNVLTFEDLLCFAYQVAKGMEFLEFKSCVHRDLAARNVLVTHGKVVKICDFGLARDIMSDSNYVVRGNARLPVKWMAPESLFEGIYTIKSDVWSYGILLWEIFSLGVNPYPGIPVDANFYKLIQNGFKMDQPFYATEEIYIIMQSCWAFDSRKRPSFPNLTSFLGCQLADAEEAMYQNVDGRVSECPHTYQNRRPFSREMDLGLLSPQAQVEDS

A word on the inhibition: it is the drop in the measured response relative to a control, in per cent. As a reminder, the IC50 is the concentration that inhibits the measured activity by half. Higher therefore signals a need for much substance. For `COC(=O)CC[C@H](NC(=O)c1c(C)[nH]c(/C=C2\C(=O)Nc3ccc(C(=O)N[C@H](Cc4ccccc4)C(=O)OC)cc32)c1C)C(=O)OC`, the values for the inhibition in data set [1] and in data set [2] were 88.4% and 35.3%, respectively. In the data set on MV4-11, this compound yielded an IC50 of 3.2 µM.

On to `COC(=O)[C@H](Cc1ccccc1)NC(=O)c1ccc2c(c1)/C(=C/c1[nH]c(C)c(C(=O)N[C@H](Cc3ccccc3)C(=O)OC)c1C)C(=O)N2`, for which the inhibition was found to be 67.7% in data set [1] and 35.4% in data set [2]. In addition, in the data set on MV4-11, the 50% inhibitory concentration (IC50) is 3.3 µM.

Broadly, the solubility is the concentration that dissolves in the medium under given conditions. On to `COC(=O)[C@H](Cc1ccccc1)NC(=O)c1c(C)[nH]c(/C=C2\C(=O)Nc3ccc(C(=O)N[C@@H](Cc4ccccc4)C(=O)O)cc32)c1C`, for which the figures for the solubility at 24 h, 120 µM in data set [3] and in data set [6] were 50 µM (≈ 31.7 µg/mL) and 20 µM (≈ 12.7 µg/mL), respectively. Besides, the CHI in data set [4] is given as 60; in data set [5] it was 81; in [7] it was 58; in data set [8], 60. The inhibition in data set [1] is above 100%; in data set [2], 94.8%.

`COC(=O)[C@@H](Cc1ccccc1)NC(=O)c1c(C)[nH]c(/C=C2\C(=O)Nc3ccc(C(=O)N[C@@H](Cc4ccccc4)C(=O)O)cc32)c1C`: the inhibition in data set [1] was above 100%; in data set [2] it was 93.5%.

For `Cc1[nH]c(/C=C2\C(=O)Nc3ccc(C(=O)N[C@H](Cc4ccccc4)C(=O)O)cc32)c(C)c1C(=O)O`, the inhibition in data set [1] is above 100%; in data set [2], 87.1%.

As for `CCOC(=O)c1c(C)[nH]c(/C=C2\C(=O)Nc3ccc(C(=O)N[C@H](Cc4ccccc4)C(=O)OC)cc32)c1C`, the inhibition stood at 92.2% in [1] and 61.3% in data set [2]. In the data set with MV4-11, this compound registered an IC50 of 1.3 µM.

For `COC(=O)c1ccc2c(c1)/C(=C/c1[nH]c(C)c(C(=O)N[C@H](Cc3ccccc3)C(=O)O)c1C)C(=O)N2`, the values for the inhibition in data set [1] and in data set [2] were above 100% and 91%, respectively. Besides, the IC50 in the data set with MV4-11 was found to be 3.9 µM.

`COC(=O)CC[C@H](NC(=O)c1ccc2c(c1)/C(=C/c1[nH]c(C)c(C(=O)N[C@H](Cc3ccccc3)C(=O)O)c1C)C(=O)N2)C(=O)OC`: the inhibition in data set [1] is above 100%; in [2] it was 70.3%.

With `COC(=O)[C@@H](Cc1ccccc1)NC(=O)c1ccc2c(c1)/C(=C/c1[nH]c(C)c(C(=O)N[C@H](Cc3ccccc3)C(=O)OC)c1C)C(=O)N2`, the inhibition was determined as 85.8% in [1] and 35.4% in data set [2]. Further, in the data set on MV4-11, the IC50 came out at 2.9 µM.

In the case of `COC(=O)[C@@H](Cc1ccccc1)NC(=O)c1c(C)[nH]c(/C=C2\C(=O)Nc3ccc(C(=O)N[C@H](Cc4ccccc4)C(=O)O)cc32)c1C`, the inhibition in data set [1] is above 100%; in data set [2], 66.4%.

As to `COC(=O)[C@H](Cc1ccccc1)NC(=O)c1ccc2c(c1)/C(=C/c1[nH]c(C)c(C(=O)N[C@H](Cc3ccccc3)C(=O)O)c1C)C(=O)N2`, the inhibition in data set [1] was above 100%; in data set [2], 89.6%. Further, the IC50 with MV4-11 came out at 18.1 µM.

Take `COC(=O)CC[C@@H](NC(=O)c1c(C)[nH]c(/C=C2\C(=O)Nc3ccc(C(=O)N[C@H](Cc4ccccc4)C(=O)O)cc32)c1C)C(=O)OC`: the inhibition in data set [1] was above 100%; in [2] it was 39.2%.

For the compound `COC(=O)CC[C@@H](NC(=O)c1c(C)[nH]c(/C=C2\C(=O)Nc3ccc(C(=O)N[C@H](Cc4ccccc4)C(=O)OC)cc32)c1C)C(=O)OC`, the inhibition in data set [1] came to 63.8%; in data set [2], 37.9%. The compound also showed a half-maximal inhibitory concentration (IC50) in the data set with MV4-11 of 1.6 µM.

Consider `CCOC(=O)c1c(C)[nH]c(/C=C2\C(=O)Nc3ccc(C(=O)N[C@H](Cc4ccccc4)C(=O)O)cc32)c1C`, for which the inhibition in data set [1] was 96.2%; in [2], 47%.

Turning to `COC(=O)[C@H](Cc1ccccc1)NC(=O)c1c(C)[nH]c(/C=C2\C(=O)Nc3ccc(C(=O)N[C@H](Cc4ccccc4)C(=O)OC)cc32)c1C`, the inhibition stood at 70.3% in [1] and 29% in data set [2]. The same compound gave an IC50 in the data set on MV4-11 of 2.5 µM.

Regarding `Cc1[nH]c(/C=C2\C(=O)Nc3ccc(C(=O)O)cc32)c(C)c1C(=O)N[C@H](Cc1ccccc1)C(=O)O`, the inhibition in data set [1] was above 100%; in data set [2], 87%.

In the case of `COC(=O)[C@@H](Cc1ccccc1)NC(=O)c1ccc2c(c1)/C(=C/c1[nH]c(C)c(C(=O)N[C@H](Cc3ccccc3)C(=O)O)c1C)C(=O)N2`, the inhibition is above 100% in data set [1] and 28.9% in data set [2]. This compound displayed a concentration for half-maximal inhibition (IC50) in the data set with MV4-11 of 19.7 µM.

Consider `COC(=O)CC[C@H](NC(=O)c1ccc2c(c1)/C(=C/c1[nH]c(C)c(C(=O)N[C@H](CCC(=O)OC)C(=O)OC)c1C)C(=O)N2)C(=O)OC`, for which the inhibition was found to be 81.9% in data set [1] and 43.2% in data set [2].

For `COC(=O)c1ccc2c(c1)/C(=C/c1[nH]c(C)c(C(=O)N[C@H](Cc3ccccc3)C(=O)OC)c1C)C(=O)N2`, the inhibition in data set [1] was 80.6%; in data set [2] it was 47%. In the data set on MV4-11, this compound displayed an IC50 of 0.3 µM.

On to `COC(=O)[C@H](Cc1ccccc1)NC(=O)c1c(C)[nH]c(/C=C2\C(=O)Nc3ccc(C(=O)N[C@H](Cc4ccccc4)C(=O)O)cc32)c1C`, for which the inhibition was determined as 94.8% in data set [1] and 18.6% in data set [2].

Regarding `CCN(CC)CCNC(=O)c1c(C)[nH]c(/C=C2\C(=O)Nc3ccc(F)cc32)c1C` [SUNITINIB], the solubility at 24 h, 120 µM in data set [3] and in data set [6] was at least 120 µM in each case. Moreover, the CHI amounted to 57 in data set [4], 51 in [5] and 55 in data set [8]. Further, the results for the inhibition in [1] and in data set [2] were 94.8% and 92.3%, respectively. In the data set with MV4-11, the 50% inhibitory concentration (IC50) is below 0.01 µM.

As to `COC(=O)CC[C@@H](NC(=O)c1c(C)[nH]c(/C=C2\C(=O)Nc3ccc(C(=O)OC)cc32)c1C)C(=O)OC`, the inhibition in data set [1] was 93.5%; in [2] it was 88.3%. In the data set with MV4-11, this compound returned an IC50 of 1.3 µM.

`COC(=O)CC[C@H](NC(=O)c1ccc2c(c1)/C(=C/c1[nH]c(C)c(C(=O)N[C@H](Cc3ccccc3)C(=O)OC)c1C)C(=O)N2)C(=O)OC`: the results for the inhibition in data set [1] and in data set [2] were 78% and 31.5%, respectively. The compound further gave an IC50 with MV4-11 above 30 µM.

Regarding `COC(=O)CC[C@@H](NC(=O)c1ccc2c(c1)/C(=C/c1[nH]c(C)c(C(=O)N[C@@H](Cc3ccccc3)C(=O)OC)c1C)C(=O)N2)C(=O)OC`, the inhibition in data set [1] was found to be 49.6%; in [2] it was 8.2%. Further, half-maximal inhibition in the data set with MV4-11 (IC50) required 16.8 µM.

With `COC(=O)CC[C@H](NC(=O)c1c(C)[nH]c(/C=C2\C(=O)Nc3ccc(C(=O)N[C@H](CCC(=O)OC)C(=O)OC)cc32)c1C)C(=O)OC`, the inhibition worked out at 70.3% in data set [1] and 80.4% in data set [2].

In the case of `Cc1[nH]c(/C=C2\C(=O)Nc3ccc(C(=O)N[C@@H](Cc4ccccc4)C(=O)O)cc32)c(C)c1C(=O)N[C@H](Cc1ccccc1)C(=O)O`, the inhibition in [1] was above 100%; in data set [2], 104%.

Take `COC(=O)CC[C@@H](NC(=O)c1c(C)[nH]c(/C=C2\C(=O)Nc3ccc(C(=O)O)cc32)c1C)C(=O)OC`: the inhibition in data set [1] was above 100%; in data set [2], 93.5%.

With `COC(=O)CC[C@@H](NC(=O)c1ccc2c(c1)/C(=C/c1[nH]c(C)c(C(=O)N[C@H](Cc3ccccc3)C(=O)OC)c1C)C(=O)N2)C(=O)OC`, the inhibition in [1] is 32.8%; in data set [2], 12.1%. In addition, in the data set with MV4-11, the half-inhibitory concentration (IC50) was found to be 10.3 µM.

`COC(=O)CC[C@@H](NC(=O)c1ccc2c(c1)/C(=C/c1[nH]c(C)c(C(=O)N[C@@H](Cc3ccccc3)C(=O)O)c1C)C(=O)N2)C(=O)OC`: the inhibition is above 100% in [1] and 67.7% in [2].

Consider `COC(=O)CC[C@@H](NC(=O)c1ccc2c(c1)/C(=C/c1[nH]c(C)c(C(=O)N[C@H](Cc3ccccc3)C(=O)O)c1C)C(=O)N2)C(=O)OC`, for which the values for the inhibition in data set [1] and in data set [2] were above 100% and 73%, respectively.

Take `Cc1[nH]c(/C=C2\C(=O)Nc3ccc(C(=O)N[C@H](Cc4ccccc4)C(=O)O)cc32)c(C)c1C(=O)N[C@H](Cc1ccccc1)C(=O)O`: the inhibition in data set [1] was above 100%; in data set [2], 76.8%.

As for `COC(=O)[C@@H](Cc1ccccc1)NC(=O)c1ccc2c(c1)/C(=C/c1[nH]c(C)c(C(=O)O)c1C)C(=O)N2`, the inhibition in data set [1] turned out to be 27.5%; in [2], 76.7%. For the same compound, in the data set on MV4-11, 0.6 µM corresponded to half-maximal inhibition (IC50).

For `COC(=O)[C@@H](Cc1ccccc1)NC(=O)c1c(C)[nH]c(/C=C2\C(=O)Nc3ccc(C(=O)O)cc32)c1C`, the inhibition is above 100% in [1] and 97.4% in data set [2].

As for `CCOC(=O)c1c(C)[nH]c(/C=C2\C(=O)Nc3ccc(C(=O)N[C@H](CCC(=O)OC)C(=O)OC)cc32)c1C`, the results for the inhibition in data set [1] and in data set [2] were 79.3% and 3.1%, respectively.

As to `COC(=O)CC[C@@H](NC(=O)c1c(C)[nH]c(/C=C2\C(=O)Nc3ccc(C(=O)N[C@@H](Cc4ccccc4)C(=O)OC)cc32)c1C)C(=O)OC`, the figures for the inhibition in data set [1] and in data set [2] were 94.8% and 53.5%, respectively. For the same compound, the IC50 with MV4-11 was 25.4 µM.

Turning to `COC(=O)CC[C@@H](NC(=O)c1c(C)[nH]c(/C=C2\C(=O)Nc3ccc(C(=O)N[C@@H](Cc4ccccc4)C(=O)O)cc32)c1C)C(=O)OC`, the inhibition is above 100% in data set [1] and 90.9% in [2].

These data come from ChEMBL document CHEMBL4190404, “Synthesis and characterization of amino acid substituted sunitinib analogues for the treatment of AML” (Bioorg Med Chem Lett, 2018).
